The record followed here is ChEMBL document CHEMBL2163344, “Immunomodulatory properties of novel nucleotide oligomerization domain 2 (nod2) agonistic desmuramyldipeptides” (J Med Chem, 2012).

Activity calls are given as the source filed them. No cut-off for these calls is given here.

The subject of this assay is PBMC. Description: Immunomodulatory activity in human PBMCs assessed as reduction in PMA/ionomycin-induced TNFalpha release at 20 uM incubated for 18 hrs by multiplexed cytokine assay. The format is functional, cell-based. The method, boiled down: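 Ficoll-isolated human PBMC, 1 × 10^6 cells per well, treated with 20 μM compound (DMSO ≤0.1%) plus PMA 3.33 ng/mL and ionomycin 500 nM for 18 h at 37 °C, 5% CO2. Cell-free supernatant cytokines measured by CBA human inflammatory kit on a flow cytometer against recombinant standards. Reported as % of PMA/ionomycin-only release; duplicates, three experiments, three donors.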

Regarding `CCOC(=O)CC[C@@H](NC(=O)[C@H](C)NC(=O)CNC(=O)c1cc2ccccc2[nH]1)C(N)=O`, the outcome was Active.
